Laboratory results published in ChEMBL document CHEMBL3580633, “Benzoxaborole antimalarial agents. Part 4. Discovery of potent 6-(2-(alkoxycarbonyl)pyrazinyl-5-oxy)-1,3-dihydro-1-hydroxy-2,1-benzoxaboroles” (J Med Chem, 2015).
pIC50: −log10 of the molar value.

Legend:
Plasmodium berghei [1] = experiment: Antiplasmodial activity against Plasmodium berghei infected in Swiss Webster mouse assessed as mouse survival at 11 mg/kg, po dosed once daily for 4 consecutive days beginning 1 hr after initial infection and measured on day 8 post infection by Giemsa staining method; format: functional
Procedure, shortened: (§1)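 Female Swiss Webster mice (about 20 g) infected ip with 6 × 10^6 P. berghei-infected erythrocytes. Oral gavage once daily for 4 days, starting 1 h after infection. Vehicle PEG300/propylene glycol/water (55/25/20 by weight). Giemsa-smear parasitemia counted daily from day 4. Mice euthanised above 50% parasitemia. Survival followed to day 21, 5 mice per dose, chloroquine 30 mg/kg as reference.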

Plasmodium berghei [2] = experiment: Antiplasmodial activity against Plasmodium berghei infected in Swiss Webster mouse assessed as mouse survival at 3 mg/kg, po dosed once daily for 4 consecutive days beginning 1 hr after initial infection and measured on day 5 post infection by Giemsa staining method; format: functional; procedure, shortened: as §1
Plasmodium berghei [3] = experiment: Antiplasmodial activity against Plasmodium berghei infected in Swiss Webster mouse assessed as mouse survival at 3 mg/kg, po dosed once daily for 4 consecutive days beginning 1 hr after initial infection and measured on day 6 post infection by Giemsa staining method; format: functional; procedure, shortened: as §1
Plasmodium berghei [4] = experiment: Antiplasmodial activity against Plasmodium berghei infected in Swiss Webster mouse assessed as mouse survival at 3 mg/kg, po dosed once daily for 4 consecutive days beginning 1 hr after initial infection and measured on day 4 post infection by Giemsa staining method; format: functional; procedure, shortened: as §1
Plasmodium berghei [5] = experiment: Antiplasmodial activity against Plasmodium berghei infected in Swiss Webster mouse assessed as mouse survival at 33 mg/kg, po dosed once daily for 4 consecutive days beginning 1 hr after initial infection and measured on day 9 post infection by Giemsa staining method; format: functional
Procedure, shortened: (§2)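 Female Swiss Webster mice (about 20 g) were infected ip with 6 × 10^6 P. berghei-infected erythrocytes from a donor mouse. They were dosed by oral gavage once daily for 4 days, starting 1 h post-infection, in PEG 300/propylene glycol/water (55/25/20 by weight). Parasitemia was read daily on Giemsa smears from day 4, and mice were euthanized above 50% parasitemia. Percent survival was tracked to 21 days.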

Plasmodium berghei [6] = experiment: Antiplasmodial activity against Plasmodium berghei infected in Swiss Webster mouse assessed as mouse survival at 33 mg/kg, po dosed once daily for 4 consecutive days beginning 1 hr after initial infection and measured on day 12 post infection by Giemsa staining method; format: functional; procedure, shortened: as §2
Plasmodium berghei [7] = experiment: Antiplasmodial activity against Plasmodium berghei infected in Swiss Webster mouse assessed as mouse survival at 100 mg/kg, po dosed once daily for 4 consecutive days beginning 1 hr after initial infection and measured on day 8 post infection by Giemsa staining method; format: functional; procedure, shortened: as §1
Plasmodium berghei [8] = experiment: Antiplasmodial activity against Plasmodium berghei infected in Swiss Webster mouse assessed as mouse survival at 100 mg/kg, po dosed once daily for 4 consecutive days beginning 1 hr after initial infection and measured on day 11 post infection by Giemsa staining method; format: functional; procedure, shortened: as §1
Plasmodium berghei [9] = experiment: Antiplasmodial activity against Plasmodium berghei infected in Swiss Webster mouse assessed as mouse survival at 3 mg/kg, po dosed once daily for 4 consecutive days beginning 1 hr after initial infection and measured on day 9 post infection by Giemsa staining method; format: functional; procedure, shortened: as §1
Plasmodium berghei [10] = experiment: Antiplasmodial activity against Plasmodium berghei infected in Swiss Webster mouse assessed as mouse survival at 3 mg/kg, po dosed once daily for 4 consecutive days beginning 1 hr after initial infection and measured on day 8 post infection by Giemsa staining method; format: functional; procedure, shortened: as §1
Plasmodium berghei [11] = experiment: Antiplasmodial activity against Plasmodium berghei infected in Swiss Webster mouse assessed as mouse survival at 100 mg/kg, po dosed once daily for 4 consecutive days beginning 1 hr after initial infection and measured on day 6 post infection by Giemsa staining method; format: functional; procedure, shortened: as §1
Jurkat = experiment: Cytotoxicity against human Jurkat cells incubated for 72 hrs by MTT assay; format: cell-based
Plasmodium berghei [12] = experiment: Antiplasmodial activity against Plasmodium berghei infected in Swiss Webster mouse assessed as mouse survival at 1 mg/kg, po dosed once daily for 4 consecutive days beginning 1 hr after initial infection and measured on day 4 post infection by Giemsa staining method; format: functional; procedure, shortened: as §1
Plasmodium berghei [13] = experiment: Antiplasmodial activity against Plasmodium berghei infected in Swiss Webster mouse assessed as mouse survival at 33 mg/kg, po dosed once daily for 4 consecutive days beginning 1 hr after initial infection and measured on day 11 post infection by Giemsa staining method; format: functional; procedure, shortened: as §2
Plasmodium berghei [14] = experiment: Antiplasmodial activity against Plasmodium berghei infected in Swiss Webster mouse assessed as mouse survival at 33 mg/kg, po dosed once daily for 4 consecutive days beginning 1 hr after initial infection and measured on day 4 post infection by Giemsa staining method; format: functional; procedure, shortened: as §2
Plasmodium berghei [15] = experiment: Antiplasmodial activity against Plasmodium berghei infected in Swiss Webster mouse assessed as mouse survival at 11 mg/kg, po dosed once daily for 4 consecutive days beginning 1 hr after initial infection and measured on day 11 post infection by Giemsa staining method; format: functional; procedure, shortened: as §1
Plasmodium berghei [16] = experiment: Antiplasmodial activity against Plasmodium berghei infected in Swiss Webster mouse assessed as mouse survival at 33 mg/kg, po dosed once daily for 4 consecutive days beginning 1 hr after initial infection and measured on day 10 post infection by Giemsa staining method; format: functional; procedure, shortened: as §2
[17] = Cmax in CD1 mouse at 5 mg/kg, po by HPLC coupled to tandem mass spectrometry; format: ADME, organism-based; parameters: dose 5 mg/kg, route oral; details: in vivo
Procedure, shortened: (§3)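 Adult female CD-1 mice received 5 mg/kg by both the iv and the oral-gavage route. Two vehicles were used: PEG 400/dimethylacetamide/water (45/10/45, pH 5.8), or PEG 300/propylene glycol/water (55/25/20, pH 5.9). Blood samples were collected and drug was quantified by HPLC-tandem MS.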

[18] = Clearance in CD1 mouse at 5 mg/kg, iv by HPLC coupled to tandem mass spectrometry; format: ADME, organism-based; details: in vivo; procedure, shortened: as §3
Mus musculus = experiment: Oral bioavailability in CD1 mouse at 5 mg/kg by HPLC coupled to tandem mass spectrometry; format: ADME, organism-based; details: in vivo; procedure, shortened: as §3
[19] = Terminal half life in CD1 mouse at 5 mg/kg, iv by HPLC coupled to tandem mass spectrometry; format: ADME, organism-based; details: in vivo, read-out: beta t1/2 (converted); procedure, shortened: as §3
[20] = AUC (0 to infinity) in CD1 mouse at 5 mg/kg, iv by HPLC coupled to tandem mass spectrometry; format: ADME, organism-based; parameters: dose 5 mg/kg, route intravenous, time infinity; details: in vivo; procedure, shortened: as §3
[21] = AUC (0 to infinity) in CD1 mouse at 5 mg/kg, po by HPLC coupled to tandem mass spectrometry; format: ADME, organism-based; parameters: dose 5 mg/kg, route oral, time infinity; details: in vivo; procedure, shortened: as §3
[22] = Stability in mouse liver microsomes assessed as compound remaining at 1 uM incubated for 1 hr in presence of NADPH by LC/MS/MS method; format: ADME
Procedure, shortened: (§4)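 Compound at 1 μM final (from a 1 mg/mL DMSO stock) was incubated with mouse or human liver microsomes (0.5 mg/mL protein) in 100 mM potassium phosphate, pH 7.4, at 37 °C with shaking, with or without 1 mM NADPH. Samples were taken over 0–120 min and tested in duplicate. Reactions were quenched with cold acetonitrile plus internal standard and analyzed by LC/MS/MS.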

[23] = Terminal half life in CD1 mouse at 5 mg/kg, po by HPLC coupled to tandem mass spectrometry; format: ADME, organism-based; details: in vivo, read-out: beta t1/2 (converted)
Procedure, shortened: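 Adult female CD-1 mice were given oral gavage at 5 mg/kg in a formulated solution, either PEG 400/dimethylacetamide/water (45/10/45, pH 5.8) or PEG 300/propylene glycol/water (55/25/20, pH 5.9). Blood samples were analysed for drug by HPLC-tandem MS, and the terminal half-life was derived.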

Liver microsome = experiment: Stability in human liver microsomes assessed as compound remaining at 1 uM incubated for 1 hr in presence of NADPH by LC/MS/MS method; format: ADME; procedure, shortened: as §4

SMILES	survival at 11 mg/kg (Plasmodium berghei [1]) [%]	survival at 3 mg/kg (Plasmodium berghei [2]) [%]	survival at 3 mg/kg (Plasmodium berghei [3]) [%]	survival at 3 mg/kg (Plasmodium berghei [4]) [%]	survival at 33 mg/kg (Plasmodium berghei [5]) [%]	survival at 33 mg/kg (Plasmodium berghei [6]) [%]	survival at 100 mg/kg (Plasmodium berghei [7]) [%]	survival at 100 mg/kg (Plasmodium berghei [8]) [%]	survival at 3 mg/kg (Plasmodium berghei [9]) [%]	survival at 3 mg/kg (Plasmodium berghei [10]) [%]	survival at 100 mg/kg (Plasmodium berghei [11]) [%]	pIC50 (Jurkat)	survival at 1 mg/kg (Plasmodium berghei [12]) [%]	survival at 33 mg/kg (Plasmodium berghei [13]) [%]	survival at 33 mg/kg (Plasmodium berghei [14]) [%]	survival at 11 mg/kg (Plasmodium berghei [15]) [%]	survival at 33 mg/kg (Plasmodium berghei [16]) [%]	Cmax [17] [ng/mL]	clearance [18] [mL/min/kg]	F (Mus musculus) [%]	further results
O=C(O)c1cnc(Oc2ccc3c(c2)B(O)OC3)cn1	60	100	100	100	40	0	100	60	0	20	100	< 4.00	100	40	100	20	40				
O=C(O)c1ccc(Oc2ccc3c(c2)B(O)OC3)cn1	40	100	100	100	0		80		0	20	100		100		100						
COC(=O)c1cnc(Oc2ccc3c(c2)B(O)OC3)cn1	100	100	100	100	100	20	100	100	40	80	100	5.12	100	100	100	80	100	160	208	23	half-life [19]: 18 min; AUC(0-inf) [20]: 400 ng·h/mL; AUC(0-inf) [21]: 100 ng·h/mL; Stability [22]: 0%; half-life [23]: 60 min; Stability (Liver microsome): 0%
NC(=O)c1cnc(Oc2ccc3c(c2)B(O)OC3)cn1	100	100	100	100	60		100		0	60	100	4.32	100		100		0	1380	37.7	99	half-life [19]: 24 min; AUC(0-inf) [20]: 2200 ng·h/mL; AUC(0-inf) [21]: 2290 ng·h/mL; Stability [22]: 97%; half-life [23]: 126 min; Stability (Liver microsome): 87%
